Assay results as given in ChEMBL document CHEMBL2010713, “Structure-activity relationship of a new series of reversible dual monoacylglycerol lipase/fatty acid amide hydrolase inhibitors” (J Med Chem, 2012).
Active and inactive are the calls of the source. The rule behind the calls is not given here.

Assays:
[1] = target: Monoglyceride lipase (Rattus norvegicus) (UniProt Q8R431); assay: Inhibition of rat brain cytosolic MAGL assessed as [3H]-2-oleoylglycerol hydrolysis after 10 mins by liquid scintillation spectroscopy
[2] = target: T1, Fatty-acid amide hydrolase 1 (Rattus norvegicus) (UniProt P97612); assay: Inhibition of rat brain membrane FAAH assessed as [3H]-anandamide hydrolysis at 100 uM after 10 mins by liquid scintillation spectroscopy
T1 sequence (whole entry): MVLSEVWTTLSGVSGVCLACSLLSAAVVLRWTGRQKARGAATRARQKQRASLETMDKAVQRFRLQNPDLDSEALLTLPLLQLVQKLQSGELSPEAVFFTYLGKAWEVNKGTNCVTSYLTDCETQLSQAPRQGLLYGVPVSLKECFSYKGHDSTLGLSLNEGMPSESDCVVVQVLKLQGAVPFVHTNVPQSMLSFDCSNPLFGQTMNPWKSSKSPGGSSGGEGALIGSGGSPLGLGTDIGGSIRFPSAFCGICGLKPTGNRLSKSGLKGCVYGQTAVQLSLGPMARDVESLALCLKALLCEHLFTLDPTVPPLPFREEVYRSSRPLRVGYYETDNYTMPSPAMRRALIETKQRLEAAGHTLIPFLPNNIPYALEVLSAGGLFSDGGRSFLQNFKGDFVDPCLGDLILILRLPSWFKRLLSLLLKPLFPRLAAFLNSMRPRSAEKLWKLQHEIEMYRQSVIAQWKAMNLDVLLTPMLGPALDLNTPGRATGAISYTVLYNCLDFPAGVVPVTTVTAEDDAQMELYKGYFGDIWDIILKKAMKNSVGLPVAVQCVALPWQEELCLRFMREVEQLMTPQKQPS
Method in brief: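 Membrane fraction of rat cerebella (100000g pellet resuspended in 50 mM sodium phosphate pH 8.0), diluted in 10 mM Tris-HCl, 1 mM EDTA, pH 7.2, for initial-rate conditions. [3H]-anandamide, ethanolamine-labelled, final 0.5 μM, with fatty acid-free BSA. Aqueous-phase tritium measured by liquid scintillation; blanks lacked enzyme; activity as percent of solvent-carrier control. Highest concentration 100 μM; 3–10 independent experiments.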

[3] = target: T2, Monoglyceride lipase (Homo sapiens) (UniProt Q99685); assay: Inhibition of human recombinant his-tagged MAGL expressed in Escherichia coli assessed as hydrolysis of 4-nitrophenyl acetate at 10 uM after 20 mins by microplate reader
T2 sequence (whole entry): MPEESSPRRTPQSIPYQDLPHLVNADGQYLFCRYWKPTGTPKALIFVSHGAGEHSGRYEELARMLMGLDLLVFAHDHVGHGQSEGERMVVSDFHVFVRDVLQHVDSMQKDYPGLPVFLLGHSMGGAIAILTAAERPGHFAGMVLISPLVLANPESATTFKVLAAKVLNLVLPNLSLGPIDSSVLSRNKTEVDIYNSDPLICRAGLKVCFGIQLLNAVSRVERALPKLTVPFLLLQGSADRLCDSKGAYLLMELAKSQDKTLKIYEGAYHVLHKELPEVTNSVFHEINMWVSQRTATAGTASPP

[4] = target: T3, Monoglyceride lipase (Homo sapiens, UniProt Q99685); assay: Inhibition of human recombinant his-tagged MAGL expressed in Escherichia coli assessed as hydrolysis of 4-nitrophenyl acetate after 20 mins by microplate reader
T3 sequence (Q99685 whole entry): T2 sequence (whole entry)

[5] = target: T4, Monoglyceride lipase (Rattus norvegicus) (UniProt Q8R431); assay: Inhibition of rat brain cytosolic MAGL assessed as [3H]-2-arachidonoyl glycerol hydrolysis at 100 uM after 10 mins by liquid scintillation spectroscopy
T4 sequence (whole entry): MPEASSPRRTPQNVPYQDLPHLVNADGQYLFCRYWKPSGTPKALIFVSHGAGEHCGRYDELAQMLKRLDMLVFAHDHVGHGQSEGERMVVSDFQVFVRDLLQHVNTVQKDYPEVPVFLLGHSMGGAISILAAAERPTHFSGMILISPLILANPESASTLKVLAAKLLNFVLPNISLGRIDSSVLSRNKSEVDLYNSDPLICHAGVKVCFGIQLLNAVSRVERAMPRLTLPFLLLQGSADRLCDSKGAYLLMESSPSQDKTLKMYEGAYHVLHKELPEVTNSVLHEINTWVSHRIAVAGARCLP

[6] = target: Monoglyceride lipase (Rattus norvegicus) (UniProt Q8R431); assay: Inhibition of rat brain cytosolic MAGL assessed as [3H]-2-oleoylglycerol hydrolysis at 100 uM after 10 mins by liquid scintillation spectroscopy; settings: Cytosol
[7] = target: Fatty-acid amide hydrolase 1 (Rattus norvegicus) (UniProt P97612); assay: Inhibition of rat brain membrane FAAH assessed as [3H]-anandamide hydrolysis after 10 mins by liquid scintillation spectroscopy
[8] = target: T4, Monoglyceride lipase (Rattus norvegicus); assay: Irreversible inhibition of rat brain cytosolic MAGL assessed as [3H]-2-arachidonoyl glycerol hydrolysis at 0.1 uM preincubated for 60 mins by liquid scintillation
[9] = target: T4, Monoglyceride lipase (Rattus norvegicus); settings: 10 uM
[10] = target: T4, Monoglyceride lipase (Rattus norvegicus); assay: Irreversible inhibition of rat brain cytosolic MAGL assessed as […] at 3 to 10 uM preincubated for 60 mins by liquid scintillation
[11] = target: T4, Monoglyceride lipase (Rattus norvegicus); assay: Irreversible inhibition of rat brain cytosolic MAGL assessed as […] at 0.1 to 1 uM preincubated for 60 mins by liquid scintillation
[12] = target: T4, Monoglyceride lipase (Rattus norvegicus); settings: 10 uM; remark: listed apart in the source
[13] = target: T2, Monoglyceride lipase (Homo sapiens)
[14] = target: T4, Monoglyceride lipase (Rattus norvegicus); settings: 10 uM; remark: listed apart in the source
[15] = target: T4, Monoglyceride lipase (Rattus norvegicus); settings: 10 uM; remark: listed apart in the source
[16] = target: T4, Monoglyceride lipase (Rattus norvegicus); assay: Irreversible inhibition of rat brain cytosolic MAGL assessed as [3H]-2-arachidonoyl glycerol hydrolysis at 3 uM preincubated for 60 mins measured after dilution by liquid scintillation
[17] = target: T4, Monoglyceride lipase (Rattus norvegicus); assay: Irreversible inhibition of rat brain cytosolic MAGL assessed as [3H]-2-arachidonoyl glycerol hydrolysis at 3 uM preincubated for 60 mins followed by […] compound treated after dilution by liquid scintillation
[18] = target: T4, Monoglyceride lipase (Rattus norvegicus); assay: Irreversible inhibition of rat brain cytosolic MAGL assessed as [3H]-anandamide hydrolysis at 3 uM preincubated for 60 mins followed by […] compound treated after dilution by liquid scintillation
[19] = target: T3, Monoglyceride lipase; assay: Non-competitive inhibition of human recombinant MAGL assessed as 7-hydroxycoumarin level using umbelliferyl arachidonate as substrate by luminescence spectrophotometer
[20] = target: T4, Monoglyceride lipase (Rattus norvegicus); assay: Irreversible inhibition of rat brain cytosolic MAGL assessed as [3H]-anandamide hydrolysis at 3 uM preincubated for 60 mins measured after dilution by liquid scintillation

Structure (SMILES) | inhibition [3] | IC50 [4] | further results
CCCCC/C=C\C/C=C\C/C=C\C/C=C\CCCC(=O)OCC1CCCCO1 (stereo not given) |  |  | IC50 [1]: 5.6 µM
O=C(CCCCCc1ccc(-c2ccccc2)cc1)OC[C@H]1CO1 | 33% | > 10 µM | Imax [2]: 91%
O=C(CCc1ccc(-c2ccccc2)cc1)OCC1CCCCO1 (racemic) |  | 1.6 µM | Imax [3]: 67%
O=C(/C=C/c1ccc(-c2ccccc2)cc1)OCC1CCCCO1 (racemic) |  | 0.76 µM | Imax [3]: 90%; inhibition [5]: 37%
O=C(C/C=C/c1ccc(-c2ccccc2)cc1)OCC1CCCCO1 (racemic) | 12% | > 10 µM | 
O=C(CCCCc1ccc(-c2ccccc2)cc1)OCC1CCCCO1 (racemic) |  | 12 µM | 
O=C(Cc1ccc(-c2ccccc2)cc1)OCC1CO1 (racemic) | < 10% |  | 
O=C(Cc1ccc(Cc2ccccc2)cc1)OC(CO)CO | < 10% |  | inhibition [6]: 49%; IC50 [7]: 0.7 µM; IC50 [1]: > 100 µM
O=C(CCc1ccc(-c2ccccc2)cc1)OCC1CO1 (racemic) | 22% | > 10 µM | 
O=C(CCCc1ccc(-c2ccccc2)cc1)OCC1CCCCO1 (racemic) | 34% | > 10 µM | 
O=C(Cc1ccc(Cc2ccccc2)cc1)OCC1CO1 (racemic) |  | 16 µM | 
O=C(OCC1CO1)c1ccc(CCc2ccccc2)cc1 (racemic) | < 10% |  | 
O=C(Oc1ccc([N+](=O)[O-])cc1)N1CCC(C(O)(c2ccc3c(c2)OCO3)c2ccc3c(c2)OCO3)CC1 |  |  | inhibition [8]: Active
O=C(CCCCCc1ccc(-c2ccccc2)cc1)OCC1CCCCO1 (racemic) | 33% | > 10 µM | 
O=C(Cc1ccc(Cc2ccccc2)cc1)OC[C@@H]1CO1 | < 10% |  | 
O=C(CCCc1ccc(-c2ccccc2)cc1)OCC1CO1 (racemic) |  | 1.8 µM | Imax [3]: 86%

Structure (SMILES) | inhibition [3] | IC50 [4] | further results
O=C(CCCCCCc1ccc(-c2ccccc2)cc1)OCC1CCCCO1 (racemic) | 37% | > 10 µM | Imax [5]: 83%
O=C(OCC1CCCCO1)c1ccc(CCc2ccccc2)cc1 (racemic) | < 10% |  | 
O=C(CCCc1ccc(Cc2ccccc2)cc1)OCC1CO1 (racemic) | 29% | > 10 µM | 
O=C(CCCCCc1ccc(-c2ccccc2)cc1)OC(CO)CO |  | 7.5 µM | 
O=C(CCCCc1ccc(-c2ccccc2)cc1)OCC1CO1 (racemic) |  | 6.6 µM | Imax [2]: 87%; IC50 [7]: 4.6 µM; IC50 [1]: 2.6 µM
O=C(Cc1ccc(-c2ccccc2)cc1)OCC1CCCCO1 (racemic) | 21% | > 10 µM | 
O=C(/C=C/Cc1ccc(-c2ccccc2)cc1)OCC1CCCCO1 (racemic) | 49% | > 10 µM | 
O=C(Cc1ccc(Cc2ccccc2)cc1)OCC1CCCCO1 (racemic) | < 10% |  | inhibition [6]: 25%; IC50 [7]: 6.8 µM; Imax [5]: 96%; IC50 [1]: > 100 µM
O=C(CCCCCCc1ccc(-c2ccccc2)cc1)OCC1CO1 (racemic) | 11% | > 10 µM | 
O=C(CCCCCc1ccc(-c2ccccc2)cc1)OC[C@@H]1CO1 | 45% | > 10 µM | Imax [2]: 92%; Imax [5]: > 95%
O=C(/C=C/c1ccc(-c2ccccc2)cc1)OCC1CO1 (racemic) |  | 5.1 µM | Imax [5]: 73%
O=C(CCCCCc1ccc(-c2ccccc2)cc1)OCC1CO1 (racemic) |  | 4.1 µM | inhibition [9]: Active; Imax [2]: 89%; inhibition [10]: inactive; inhibition [11]: inactive; inhibition [12]: Active; Kic [13]: 8 µM; inhibition [14]: Active; inhibition [15]: Active
O=C(CCc1ccc(Cc2ccccc2)cc1)OCC1CO1 (racemic) | < 10% |  | Imax [2]: 72%
O=C(Cc1ccc(Cc2ccccc2)cc1)OC[C@H]1CO1 |  | 2.4 µM | inhibition [10]: inactive; inhibition [16]: inactive; inhibition [17]: inactive; inhibition [11]: inactive; inhibition [18]: inactive; Ki [19]: 40 µM; inhibition [20]: inactive
O=C(CCc1ccc(Cc2ccccc2)cc1)OCC1CCCCO1 (racemic) | < 10% |  | 
O=C(CCCc1ccc(Cc2ccccc2)cc1)OCC1CCCCO1 (racemic) | 14% | > 10 µM | Imax [5]: 72%
